Measurements reported in ChEMBL document CHEMBL2203122 (J Med Chem, 2012).

Assays:
Rattus norvegicus [1] = assay: Inhibition of cocaine-induced conditioned place preference in rat assessed as time spent in the chamber at 300 mg/kg, ip administered 2.5 hrs prior to cocaine-challenge measured after 12 days for 15 mins (reference value: 7.1 +/- 0.6 mins); assay type: functional; conditions: route intraperitoneal
Rattus norvegicus [2] = assay: Toxicity in Wistar albino rat assessed as mortality at 200 mg/kg, ip measured up to 3 weeks; assay type: organism-based; parameters: dose 200 mg/kg, route intraperitoneal; conditions: in vivo, 504 h
In short: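 Mixed-sex Wistar albino rats, 15 per group, dosed ip once daily with drug in 0.9% saline. Monitored for mortality, moribundity, clinical signs, feed intake and body weight. Animals in distress over 24 h were euthanized. Some received food supplements or ip fluids during the first 3 weeks.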

Rattus norvegicus [3] = assay: Retinotoxicity in Wistar albino rat assessed as increase rod implicit time at 200 mg/kg, ip administered QD for 45 to 90 days relative to control; assay type: toxicity, organism-based; parameters: dose 200 mg/kg, route intraperitoneal; conditions: in vivo
In short: (§1)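 Wistar albino rats, 9 weeks old at the start and of both sexes, received one i.p. injection daily for 45 or 90 days. The dose was in 0.9% saline made fresh weekly, against a saline vehicle group. After a 5–7 day washout and at least 12 h of dark adaptation, pupils were dilated (tropicamide 1%, phenylephrine 10%). ERG was then recorded from both eyes under ketamine/xylazine.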

Rattus norvegicus [4] = assay: Retinotoxicity in Wistar albino rat assessed as increase mesopic implicit time at 200 mg/kg, ip administered QD for 45 to 90 days relative to control; assay type: toxicity, organism-based; parameters: dose 200 mg/kg, route intraperitoneal; conditions: in vivo
Rattus norvegicus [5] = assay: Retinotoxicity in Wistar albino rat assessed as increase cone implicit time at 200 mg/kg, ip administered QD for 45 to 90 days relative to control; assay type: toxicity, organism-based; parameters: dose 200 mg/kg, route intraperitoneal; conditions: in vivo; in short: as §1
Rattus norvegicus [6] = assay: Retinotoxicity in female Wistar albino rat assessed as reduction in 10 Hz flicker ERG at 200 mg/kg, ip administered QD for 45 days by electroretinogram analysis relative to control; assay type: toxicity, organism-based; parameters: dose 200 mg/kg, route intraperitoneal; conditions: in vivo, 1080 h
Rattus norvegicus [7] = assay: Retinotoxicity in female Wistar albino rat assessed as reduction in 10 Hz flicker ERG at 200 mg/kg, ip administered QD for 90 days by electroretinogram analysis relative to control; assay type: toxicity, organism-based; parameters: dose 200 mg/kg, route intraperitoneal; conditions: in vivo, 2160 h
Rattus norvegicus [8] = assay: Retinotoxicity in male Wistar albino rat assessed as reduction in 10 Hz flicker ERG at 200 mg/kg, ip administered QD for 45 days by electroretinogram analysis relative to control; assay type: toxicity, organism-based; parameters: dose 200 mg/kg, route intraperitoneal; conditions: in vivo, 1080 h
Rattus norvegicus [9] = assay: Retinotoxicity in male Wistar albino rat assessed as reduction in 10 Hz flicker ERG at 200 mg/kg, ip administered QD for 90 days by electroretinogram analysis relative to control; assay type: toxicity, organism-based; parameters: dose 200 mg/kg, route intraperitoneal; conditions: in vivo, 2160 h

## C=CC(N)CCC(=O)O (centres undefined) [VIGABATRIN]
Rattus norvegicus [1]
  Time: 7.9 min
Rattus norvegicus [2]
  Activity: Toxic
Rattus norvegicus [3]
  Activity: Toxic
Rattus norvegicus [4]
  Activity: Toxic
Rattus norvegicus [5]
  Activity: Toxic
Rattus norvegicus [6]
  Activity: Toxic
Rattus norvegicus [7]
  Activity: Toxic
Rattus norvegicus [8]
  Activity: Toxic
Rattus norvegicus [9]
  Activity: Toxic
